# Reference: ChEMBL document CHEMBL1135409, “Structure-activity relationships of a novel class of endothelin-A receptor antagonists and discovery of potent and selective receptor antagonist, 2-(benzo[1,3]dioxol-5-yl)-6-isopropyloxy-4-(4-methoxyphenyl)-2H-chromene-3-carboxylic acid (S-1255). 1. Study on structure-activity relationships and …” (J Med Chem, 2002)
# pIC50: −log10 of the molar value.
# How the values were obtained:
# [1] = biological target: T1, Endothelin receptor type B (Sus scrofa, UniProt P35463); assay: Binding affinity to endothelin B receptor measured by inhibition of [125I]ET-3 binding recombinant pig ET-B receptor expressed in COS-7 cells; assay type: cell-based
# T1 sequence (P35463 whole entry): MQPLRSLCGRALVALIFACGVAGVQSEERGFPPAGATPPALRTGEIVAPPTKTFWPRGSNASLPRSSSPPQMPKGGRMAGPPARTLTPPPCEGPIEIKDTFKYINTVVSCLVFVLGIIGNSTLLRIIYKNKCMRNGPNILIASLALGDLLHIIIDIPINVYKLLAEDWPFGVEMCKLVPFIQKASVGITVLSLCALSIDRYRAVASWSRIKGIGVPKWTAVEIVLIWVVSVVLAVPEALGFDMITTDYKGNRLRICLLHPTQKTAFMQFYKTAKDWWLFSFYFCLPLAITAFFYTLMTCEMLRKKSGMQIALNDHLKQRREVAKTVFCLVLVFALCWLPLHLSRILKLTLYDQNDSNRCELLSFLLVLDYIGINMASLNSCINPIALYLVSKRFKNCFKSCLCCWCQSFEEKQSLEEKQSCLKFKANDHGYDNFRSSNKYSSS
# In short: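 COS cells transfected with porcine ETB cDNA, in Hank's solution with 20 mM HEPES and protease inhibitors. Stopped by filtration on GF/C filters presoaked in 1% polyethylenimine, washed with 50 mM Tris-HCl pH 7.4, then counted. Nonspecific binding taken with 0.1 μM ET-3.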
# Endothelin-1 receptor = biological target: T2, Endothelin-1 receptor (Rattus norvegicus, UniProt P26684); assay: Binding affinity for endothelin A receptor by inhibition of [125I]ET1 binding in rat aorta smooth muscle cells; assay type: tissue-based
# T2 sequence (P26684 whole entry): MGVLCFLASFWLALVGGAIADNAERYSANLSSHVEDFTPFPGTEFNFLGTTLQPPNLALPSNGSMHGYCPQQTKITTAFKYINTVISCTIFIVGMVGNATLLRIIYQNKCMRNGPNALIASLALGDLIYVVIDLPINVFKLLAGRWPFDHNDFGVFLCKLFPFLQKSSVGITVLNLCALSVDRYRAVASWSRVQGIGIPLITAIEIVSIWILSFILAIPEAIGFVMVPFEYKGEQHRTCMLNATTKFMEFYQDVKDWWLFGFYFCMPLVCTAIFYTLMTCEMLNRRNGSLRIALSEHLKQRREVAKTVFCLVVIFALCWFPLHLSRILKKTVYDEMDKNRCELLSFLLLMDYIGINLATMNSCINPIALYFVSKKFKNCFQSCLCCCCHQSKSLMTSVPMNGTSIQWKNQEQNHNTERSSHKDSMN
# [2] = Ratio of inhibitory concentrations at ET-B receptor relative to that of ET-A receptor
SMILES,pIC50 [1],pIC50 (Endothelin-1 receptor),Ratio [2]
CCCCOC1=C(C(=O)O)C(c2ccc3c(c2)OCO3)Oc2ccccc21 (stereo unspecified),5.31,7.18,74
CCCCOC1=C(C(=O)O)C(c2ccc3c(c2)OCO3)Oc2ccc(OC)cc21 (stereo unspecified),5.64,6.60,9.2
CCCCOc1ccc2c(c1)C(c1ccc3c(c1)OCO3)=C(C(=O)O)C(c1cc(OC)ccc1OC)O2 (stereo unspecified),5.80,6.80,–
CCCCC1=C(C(=O)O)C(c2ccc3c(c2)OCO3)Oc2ccc(OC(C)C)cc21 (stereo unspecified),–,–,840
CCCCOc1ccc2c(c1)C(c1ccc3c(c1)OCO3)=C(C(=O)O)C(c1cccc(OC)c1)O2 (stereo unspecified),6.80,6.46,–
CCCCOc1ccc2c(c1)C(c1ccc3c(c1)OCO3)=C(C(=O)O)C(c1ccc(OC)cc1)O2 (stereo unspecified),7.37,–,–
CC(C)Oc1ccc2c(c1)C=C(C(=O)O)[C@@H](c1ccc3c(c1)OCO3)O2,4.28,6.62,220
CCCOc1ccc2c(c1)C(c1ccc3c(c1)OCO3)=C(C(=O)O)C(c1ccc3c(c1)OCO3)O2 (stereo unspecified),7.10,7.37,–
CCCCOC1=C(C(=O)O)C(c2ccc3c(c2)OCO3)Oc2cc(OCCC)ccc21 (stereo unspecified),5.55,–,–
COc1ccc(C2=C(C(=O)O)C(c3ccc4c(c3)OCO4)Oc3ccc(C(C)C)cc32)cc1 (stereo unspecified),6.72,6.96,1.7
CCCOc1ccc2c(c1)OC(c1ccc3c(c1)OCO3)C(C(=O)O)=C2c1ccc(OC)cc1 (stereo unspecified),5.64,6.01,2.4
CCCCC1=C(C(N)=O)C(c2ccc3c(c2)OCO3)Oc2ccc(OC(C)C)cc21 (stereo unspecified),–,6.39,–
CCCCOC1=C(C(=O)O)C(c2ccc3c(c2)OCO3)Oc2cccc(OCCC)c21 (stereo unspecified),5.22,–,–
CCCCOc1ccc2c(c1)C(c1ccc3c(c1)OCO3)=C(C(=O)O)C(c1ccc(OC)cc1OC)O2 (stereo unspecified),7.46,7.74,–
COc1ccc(C2=C(C(=O)O)C(c3ccc4c(c3)OCO4)Oc3ccc(OC)cc32)cc1 (stereo unspecified),6.27,7.13,7.3
O=C(O)C1=C(c2ccc(Cl)cc2)c2ccccc2OC1c1ccc2c(c1)OCO2 (stereo unspecified),5.24,6.10,–
CCCCOc1ccc(C2Oc3ccc(OCCCC)cc3C(c3ccc4c(c3)OCO4)=C2C(=O)O)cc1 (stereo unspecified),5.44,5.28,–
CC(C)c1ccc(C2=C(C(=O)O)C(c3ccc4c(c3)OCO4)Oc3ccccc32)cc1 (stereo unspecified),5.68,7.08,–
CCCCOc1ccc2c(c1)C(c1ccc3c(c1)OCO3)=C(C(=O)O)C(c1ccccc1OC)O2 (stereo unspecified),6.12,6.89,–
COc1ccccc1C1=C(C(=O)O)C(c2ccc3c(c2)OCO3)Oc2ccccc21 (stereo unspecified),4.51,5.66,–
COc1ccc(C2=C(C(N)=O)C(c3ccc4c(c3)OCO4)Oc3ccc(OC(C)C)cc32)cc1 (stereo unspecified),–,6.20,–

SMILES,pIC50 [1],pIC50 (Endothelin-1 receptor),Ratio [2]
Cc1ccc(C2=C(C(=O)O)C(c3ccc4c(c3)OCO4)Oc3ccccc32)cc1 (stereo unspecified),5.16,6.28,–
CC(C)Oc1ccc2c(c1)C(c1ccc3c(c1)OCO3)=C(C(=O)O)C(c1ccc(C(C)C)cc1)O2 (stereo unspecified),5.57,–,–
CCCCCCCCCCOC1=C(C(=O)O)C(c2ccc3c(c2)OCO3)Oc2ccc(OC(C)C)cc21 (stereo unspecified),5.12,6.89,–
CCCCC1=C(C(=O)NS(C)(=O)=O)C(c2ccc3c(c2)OCO3)Oc2ccc(OC(C)C)cc21 (stereo unspecified),–,7.32,–
O=C(O)C1=Cc2ccccc2OC1c1ccc2c(c1)OCO2 (stereo unspecified),< 4.00,4.17,–
CCCCCOC1=C(C(=O)O)C(c2ccc3c(c2)OCO3)Oc2ccccc21 (stereo unspecified),5.96,7.54,–
CCCCOc1ccc2c(c1)C(c1ccc3c(c1)OCO3)=C(C(=O)O)C(c1ccc(OC)c(OC)c1)O2 (stereo unspecified),6.40,6.09,–
CCOC1=C(C(=O)O)C(c2ccc3c(c2)OCO3)Oc2ccccc21 (stereo unspecified),4.82,6.54,–
CCCOC1=C(C(=O)O)C(c2ccc3c(c2)OCO3)Oc2ccccc21 (stereo unspecified),5.00,6.80,–
CCCOc1ccc2c(c1)C(c1ccc3c(c1)OCO3)=C(C(=O)O)C(c1ccc(OC)cc1)O2 (stereo unspecified),7.14,6.66,–
COC(=O)C1=C(c2ccc(OC)cc2)c2cc(OC(C)C)ccc2OC1c1ccc2c(c1)OCO2 (stereo unspecified),–,< 5.00,–
COc1cccc(C2=C(C(=O)O)C(c3ccc4c(c3)OCO4)Oc3ccccc32)c1 (stereo unspecified),5.55,6.15,–
CCCCOC1=C(C(=O)O)C(c2ccc3c(c2)OCO3)Oc2ccc(OC(C)C)cc21 (stereo unspecified),–,–,1900
CCCCC1=C(C(=O)OC)C(c2ccc3c(c2)OCO3)Oc2ccc(OC(C)C)cc21 (stereo unspecified),–,< 5.00,–
CC(C)Oc1ccc2c(c1)C=C(C(=O)O)[C@H](c1ccc3c(c1)OCO3)O2,< 4.00,–,> 60
O=C(O)C1=C(c2ccccc2)c2ccccc2OC1c1ccc2c(c1)OCO2 (stereo unspecified),< 4.00,6.11,–
COc1ccc(C2=C(C(=O)O)C(c3ccc4c(c3)OCO4)Oc3c(OC)cccc32)cc1 (stereo unspecified),5.40,–,–
CCCCOc1ccc2c(c1)C(c1ccc3c(c1)OCO3)=C(C(=O)O)C(c1ccc(OC3CCCC3)cc1)O2 (stereo unspecified),5.66,5.32,–
O=C(O)C1=C(c2ccc3c(c2)OCO3)c2ccccc2OC1c1ccc2c(c1)OCO2 (stereo unspecified),6.15,6.46,–
CCCC[C@@H]1c2cc(OC(C)C)ccc2O[C@H](c2ccc3c(c2)OCO3)[C@H]1C(=O)O,–,7.11,–

# The remaining lines, values ahead:
pIC50 [1],pIC50 (Endothelin-1 receptor),Ratio [2],SMILES
6.77,8.49,–,CC(C)Oc1ccc2c(c1)C(c1ccc3c(c1)OCO3)=C(C(=O)O)C(c1ccc3c(c1)OCO3)O2 (stereo unspecified)
6.12,8.31,–,CC(C)Oc1ccc2c(c1)C(c1ccc(C(C)C)cc1)=C(C(=O)O)C(c1ccc3c(c1)OCO3)O2 (stereo unspecified)
–,7.74,–,CCCCC1=C(c2nnn[nH]2)C(c2ccc3c(c2)OCO3)Oc2ccc(OC(C)C)cc21 (stereo unspecified)
6.89,7.77,7.6,CCCCOc1ccc2c(c1)C(c1ccc(OC)cc1)=C(C(=O)O)C(c1ccc3c(c1)OCO3)O2 (stereo unspecified)
6.39,8.33,–,CCCCCCCOC1=C(C(=O)O)C(c2ccc3c(c2)OCO3)Oc2ccc(OC(C)C)cc21 (stereo unspecified)
6.33,8.80,–,COc1cccc(C2=C(C(=O)O)C(c3ccc4c(c3)OCO4)Oc3ccc(OC(C)C)cc32)c1 (stereo unspecified)
6.70,8.52,–,COc1ccc(CCOC2=C(C(=O)O)C(c3ccc4c(c3)OCO4)Oc3ccc(OC(C)C)cc32)cc1 (stereo unspecified)
5.14,7.92,–,CC(C)Oc1ccc2c(c1)C(Cl)=C(C(=O)O)C(c1ccc3c(c1)OCO3)O2 (stereo unspecified)
5.47,8.89,–,COc1ccc([C@@H]2c3cc(OC(C)C)ccc3O[C@H](c3ccc4c(c3)OCO4)[C@H]2C(=O)O)cc1
–,8.10,–,CC(C)Oc1ccc2c(c1)C(c1ccc(F)cc1)=C(C(=O)O)C(c1ccc3c(c1)OCO3)O2 (stereo unspecified)
5.32,8.39,–,CC(C)Oc1ccc2c(c1)C(c1ccc(O)cc1)=C(C(=O)O)C(c1ccc3c(c1)OCO3)O2 (stereo unspecified)
–,8.52,–,CC(C)Oc1ccc2c(c1)C(c1ccccc1)=C(C(=O)O)C(c1ccc3c(c1)OCO3)O2 (stereo unspecified)
6.40,8.42,110,CCOc1ccc2c(c1)C(c1ccc(OC)cc1)=C(C(=O)O)C(c1ccc3c(c1)OCO3)O2 (stereo unspecified)
6.22,8.20,–,CC(C)Oc1ccc2c(c1)C(c1ccc(OCc3ccccc3)cc1)=C(C(=O)O)C(c1ccc3c(c1)OCO3)O2 (stereo unspecified)
5.46,8.52,–,COc1ccccc1C1=C(C(=O)O)C(c2ccc3c(c2)OCO3)Oc2ccc(OC(C)C)cc21 (stereo unspecified)
–,9.48,–,C=CCCCOC1=C(C(=O)O)C(c2ccc3c(c2)OCO3)Oc2ccc(OC(C)C)cc21 (stereo unspecified)
5.24,8.17,–,CC(C)Oc1ccc2c(c1)C(OCCCC#N)=C(C(=O)O)C(c1ccc3c(c1)OCO3)O2 (stereo unspecified)
6.28,8.70,260,CCCCOC1=C(C(=O)O)C(c2ccc3c(c2)OCO3)Oc2ccc(OCCC)cc21 (stereo unspecified)
5.19,8.04,700,COC1=C(C(=O)O)C(c2ccc3c(c2)OCO3)Oc2ccc(OC(C)C)cc21 (stereo unspecified)
–,9.49,–,COc1ccc(CC2=C(C(=O)O)C(c3ccc4c(c3)OCO4)Oc3ccc(OC(C)C)cc32)cc1 (stereo unspecified)
6.66,8.36,50,CCCOc1ccc2c(c1)C(c1ccc(OC)cc1)=C(C(=O)O)C(c1ccc3c(c1)OCO3)O2 (stereo unspecified)
5.55,8.66,–,CCOC1=C(C(=O)O)C(c2ccc3c(c2)OCO3)Oc2ccc(OC(C)C)cc21 (stereo unspecified)
–,9.29,–,COc1ccc(C2=C(C(=O)O)C(c3ccc4c(c3)OCO4)Oc3ccc(OC(C)C)cc32)cc1 (stereo unspecified)
–,8.74,–,COc1ccc(C2=C(C(=O)NS(C)(=O)=O)C(c3ccc4c(c3)OCO4)Oc3ccc(OC(C)C)cc32)cc1 (stereo unspecified)
